The nature of assay [1]: In vitro inhibition of prostaglandin E2 production in cultured chondrocytes. Type of assay: functional, cell-based. In a few lines: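 Cultured chondrocytes were exposed to compound at neutral pH over a short incubation period. Prostaglandin E2 production was measured, and inhibitory potency is given as an IC50.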
For a further assay, the system named is Rattus norvegicus. Kind of assay: Antiinflammatory activity of the perorally administered compound assessed in adjuvant arthritis assay in rat. It counts as functional. The note with it: po. The gist of the method:
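Rats given test compound by mouth in the curative (established-disease) adjuvant arthritis/edema model. Inhibition of paw edema was scored, and potency is given as an ED50 in mg/kg.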

Some results are limits rather than exact numbers.

Consider `CCC1(CC(=O)O)SCCc2c1[nH]c1ccccc21` (configuration not stated), for which the IC50 in assay [1] came to 300 nM. In addition, the ED50 in the assay with Rattus norvegicus is over 25 mg/kg.
Regarding `CCc1cccc2c3c([nH]c12)C(CC)(CC(=O)O)CCCC3` (configuration not stated), the ED50 in the assay with Rattus norvegicus was over 50 mg/kg.
The compound `CCC1(CC(=O)O)OCCc2c1[nH]c1ccccc21` (configuration not stated) came in with an IC50 in assay [1] of 100 nM. In the assay with Rattus norvegicus, the median effective dose (ED50) was determined as 6.8 mg/kg.
On the same counts, the results for `CCc1cccc2c3c([nH]c12)C(CC)(CC(=O)O)CCC3` (configuration not stated) are 20 nM and 1.9 mg/kg.
In assay [1], `CCc1cccc2c3c([nH]c12)C(CC)(CC(=O)O)COC3` (configuration not stated) came in with a concentration for half-maximal inhibition (IC50) of 50 nM. In addition, the ED50 with Rattus norvegicus came to 3 mg/kg.
For the compound `CCc1cccc2c3c([nH]c12)C(CC)(CC(=O)O)CC3` (configuration not stated), the ED50 with Rattus norvegicus was determined as 6.2 mg/kg.
`CCc1cccc2c3c([nH]c12)C(CC)(CC(=O)O)OCC3` (configuration not stated) [ETODOLAC] had an IC50 in assay [1] of 23 nM. Also, the ED50 in the assay on Rattus norvegicus came to 0.7 mg/kg.

As usually defined, the IC50 is the point on the concentration scale where inhibition reaches its midpoint. A lower IC50 goes with inhibition by little substance. Broadly, the ED50 is the midpoint of the dose-response relation.

The values above are taken from ChEMBL document CHEMBL1124624, “Synthesis and biological evaluation of 4,6-diethyl-1,3,4,5-tetrahydropyrano[4,3-b]indole-4-acetic acid, an isomer of etodolac” (J Med Chem, 1989).
